# From ChEMBL document CHEMBL4765483 (J Med Chem, 2021)
# Tests used:
# Details in all cases: Cell membrane
# [1] = molecular target: T1, Adenosine receptor A2b (Homo sapiens) (UniProt P29275); assay: Displacement of [3H]DPCPX from human adenosine A2B receptor expressed in HEK293 cell membranes at 1 uM incubated for 30 mins by scintillation counting method
# T1 sequence (whole entry): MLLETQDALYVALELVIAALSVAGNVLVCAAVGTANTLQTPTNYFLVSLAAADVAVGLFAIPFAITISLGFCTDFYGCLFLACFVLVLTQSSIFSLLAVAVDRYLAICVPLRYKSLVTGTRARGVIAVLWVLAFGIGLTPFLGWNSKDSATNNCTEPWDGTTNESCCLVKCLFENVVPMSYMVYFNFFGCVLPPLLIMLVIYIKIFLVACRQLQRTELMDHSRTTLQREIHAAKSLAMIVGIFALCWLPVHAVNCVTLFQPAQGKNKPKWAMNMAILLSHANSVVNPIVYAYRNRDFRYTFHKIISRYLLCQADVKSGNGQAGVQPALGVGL
# [2] = molecular target: Adenosine receptor A2a (Homo sapiens) (UniProt P29274); assay: Displacement of [3H]ZM2421385 from adenosine A2A receptor expressed in human HeLa cell membranes at 1 uM incubated for 30 mins by scintillation counting method
# [3] = molecular target: T2, Adenosine receptor A3 (Homo sapiens) (UniProt P0DMS8); assay: Displacement of [3H]NECA from adenosine A3 receptor expressed in human HeLa cell membranes at 1 uM incubated for 180 mins by scintillation counting method
# T2 sequence (whole entry): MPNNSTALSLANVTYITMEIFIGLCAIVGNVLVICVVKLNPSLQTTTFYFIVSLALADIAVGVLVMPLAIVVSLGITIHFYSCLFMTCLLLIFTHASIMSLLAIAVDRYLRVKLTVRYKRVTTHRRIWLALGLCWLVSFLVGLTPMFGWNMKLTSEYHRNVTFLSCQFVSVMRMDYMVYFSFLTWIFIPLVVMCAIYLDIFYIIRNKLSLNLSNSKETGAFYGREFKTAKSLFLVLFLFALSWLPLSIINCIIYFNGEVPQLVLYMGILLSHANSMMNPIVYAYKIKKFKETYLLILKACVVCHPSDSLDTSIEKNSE
# Outline: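 hA3AR in HeLa membranes (3 pmol/mg protein) with 10 nM [3H]NECA (KD 8.7 nM); nonspecific binding with 100 μM R-PIA; incubated 180 min at 25 °C, washed, filtered, radioactivity counted.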
# [4] = molecular target: T3, Adenosine receptor A1 (Homo sapiens) (UniProt P30542); assay: Displacement of [3H]DPCPX from human adenosine A1 receptor expressed in CHO cell membranes at 1 uM incubated for 60 mins by scintillation counting method
# T3 sequence (whole entry): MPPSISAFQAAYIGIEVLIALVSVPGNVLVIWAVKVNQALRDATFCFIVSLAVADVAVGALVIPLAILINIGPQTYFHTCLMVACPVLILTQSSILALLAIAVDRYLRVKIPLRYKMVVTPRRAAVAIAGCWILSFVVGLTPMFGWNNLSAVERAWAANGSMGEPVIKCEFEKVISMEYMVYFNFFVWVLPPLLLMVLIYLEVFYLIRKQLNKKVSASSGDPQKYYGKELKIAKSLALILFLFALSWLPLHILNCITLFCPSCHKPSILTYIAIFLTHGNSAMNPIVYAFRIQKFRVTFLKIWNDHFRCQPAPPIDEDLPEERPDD
# Adenosine receptor A2a (Homo sapiens), sequence (P29274 whole entry): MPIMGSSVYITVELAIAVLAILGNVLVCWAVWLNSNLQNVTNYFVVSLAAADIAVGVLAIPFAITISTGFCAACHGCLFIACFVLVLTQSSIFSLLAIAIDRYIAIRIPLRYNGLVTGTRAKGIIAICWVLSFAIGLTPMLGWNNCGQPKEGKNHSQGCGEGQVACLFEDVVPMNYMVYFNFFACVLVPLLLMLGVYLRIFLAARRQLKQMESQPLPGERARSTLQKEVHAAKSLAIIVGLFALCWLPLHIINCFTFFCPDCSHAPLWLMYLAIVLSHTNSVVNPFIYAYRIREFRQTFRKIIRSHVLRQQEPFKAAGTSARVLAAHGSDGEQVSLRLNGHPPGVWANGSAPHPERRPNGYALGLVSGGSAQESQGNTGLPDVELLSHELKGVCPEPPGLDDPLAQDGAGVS
Structure (SMILES),inhibition [1],inhibition [2],inhibition [3],inhibition [4],inhibition ([1]; filed as antagonist)
CC1=C(C(=O)OC(C)C)[C@H](c2ccco2)NC(=S)N1,12%,6%,2%,10%,
CCOC(=O)C1=C(C)NC(=O)N[C@H]1c1ccsc1,19%,21%,3%,5%,
CC1=C(C(=O)OC(C)(C)C)C(c2ccco2)NC(=S)N1 (racemic),9%,1%,9%,3%,
CC1=C(C(=O)OC(C)(C)C)C(c2cccs2)NC(=S)N1 (racemic),26%,7%,22%,22%,
CC1=C(C(=O)OC(C)(C)C)C(c2ccsc2)NC(=O)N1 (racemic),,5%,1%,15%,47%
CC1=C(C(=O)OC(C)(C)C)C(c2ccsc2)NC(=S)N1 (racemic),26%,22%,16%,16%,
CC1=C(C(=O)OCC(C)C)C(c2ccco2)NC(=S)N1 (racemic),18%,30%,10%,7%,
CC1=C(C(=O)OCC(C)C)C(c2ccoc2)NC(=S)N1 (racemic),1%,35%,1%,12%,
CC1=C(C(=O)OCC(C)C)C(c2ccsc2)NC(=S)N1 (racemic),15%,1%,2%,8%,
CC1=C(C(=O)OCc2ccccc2)C(c2ccco2)NC(=S)N1 (racemic),,12%,4%,32%,41%
CC1=C(C(=O)OCc2ccccc2)C(c2cccs2)NC(=S)N1 (racemic),,63%,24%,34%,45%
CC1=C(C(=O)OCc2ccccc2)C(c2ccoc2)NC(=O)N1C (racemic),,37%,25%,51%,49%
CC1=C(C(=O)OCc2ccccc2)C(c2ccoc2)NC(=S)N1 (racemic),36%,16%,20%,25%,
CC1=C(C(=O)OCc2ccccc2)C(c2ccsc2)NC(=O)N1 (racemic),,21%,25%,57%,44%
CC1=C(C(=O)OCc2ccccc2)C(c2ccsc2)NC(=S)N1 (racemic),10%,16%,2%,3%,
CCCOC(=O)C1=C(C)NC(=O)NC1c1ccco1 (racemic),,,3%,,
CCCOC(=O)C1=C(C)NC(=S)NC1c1ccco1 (racemic),,2%,1%,1%,46%
CCCOC(=O)C1=C(C)NC(=S)NC1c1cccs1 (racemic),3%,1%,10%,7%,
CCCOC(=O)C1=C(C)NC(=S)NC1c1ccoc1 (racemic),,2%,3%,4%,45%
CCCOC(=O)C1=C(C)NC(=S)NC1c1ccsc1 (racemic),26%,1%,1%,5%,
COC(=O)C1=C(C)NC(=O)NC1c1ccoc1 (racemic),,3%,2%,8%,42%
COC(=O)C1=C(C)NC(=O)NC1c1ccsc1 (racemic),36%,2%,3%,7%,
COC(=O)C1=C(C)NC(=S)NC1c1ccoc1 (racemic),,1%,3%,25%,48%
COC(=O)C1=C(C)NC(=S)NC1c1ccsc1 (racemic),38%,1%,3%,3%,

# Second part, the compound after the results:
inhibition [1],inhibition [2],inhibition [3],inhibition [4],inhibition ([1]; filed as antagonist),Structure (SMILES)
26%,20%,54%,44%,,CC1=C(C(=O)OC(C)(C)C)C(c2ccco2)NC(=O)N1C (racemic)
38%,10%,7%,26%,,CC1=C(C(=O)OC(C)(C)C)C(c2cccs2)NC(=O)N1 (racemic)
24%,12%,22%,18%,,CC1=C(C(=O)OC(C)(C)C)C(c2cccs2)NC(=O)N1C (racemic)
16%,16%,12%,21%,,CC1=C(C(=O)OC(C)(C)C)C(c2ccoc2)NC(=O)N1C (racemic)
,37%,,,,CC1=C(C(=O)OC(C)C)C(c2ccco2)NC(=O)N1C (racemic)
,,17%,,,CC1=C(C(=O)OC(C)C)C(c2cccs2)NC(=O)N1C (racemic)
37%,,,,,CC1=C(C(=O)OC(C)C)C(c2ccoc2)NC(=O)N1C (racemic)
,22%,,35%,51%,CC1=C(C(=O)OC(C)C)C(c2ccsc2)NC(=O)N1C (racemic)
4%,3%,23%,13%,,CC1=C(C(=O)OCC(C)C)C(c2ccco2)NC(=O)N1C (racemic)
2%,1%,5%,9%,,CC1=C(C(=O)OCC(C)C)C(c2cccs2)NC(=O)N1C (racemic)
12%,2%,4%,1%,,CC1=C(C(=O)OCC(C)C)C(c2cccs2)NC(S)=N1 (racemic)
1%,4%,16%,4%,,CC1=C(C(=O)OCC(C)C)C(c2ccoc2)NC(=O)N1C (racemic)
,3%,18%,50%,50%,CC1=C(C(=O)OCc2ccccc2)C(c2cccs2)NC(=O)N1C (racemic)
23%,2%,8%,3%,,CCCOC(=O)C1=C(C)N(C)C(=O)NC1c1ccco1 (racemic)
1%,1%,4%,9%,,CCCOC(=O)C1=C(C)N(C)C(=O)NC1c1cccs1 (racemic)
2%,1%,16%,1%,,CCCOC(=O)C1=C(C)N(C)C(=O)NC1c1ccoc1 (racemic)
,1%,,,,CCOC(=O)C1=C(C)N(C)C(=O)NC1c1ccco1 (racemic)
,1%,2%,1%,,CCOC(=O)C1=C(C)N(C)C(=O)NC1c1cccs1 (racemic)
,23%,,32%,53%,CCOC(=O)C1=C(C)N(C)C(=O)NC1c1ccsc1 (racemic)
,,,,41%,CCOC(=O)C1=C(C)NC(=O)NC1c1cccs1 (racemic)
31%,1%,9%,45%,,COC(=O)C1=C(C)N(C)C(=O)NC1c1ccco1 (racemic)
17%,49%,15%,30%,,COC(=O)C1=C(C)N(C)C(=O)NC1c1cccs1 (racemic)
7%,5%,7%,15%,,COC(=O)C1=C(C)N(C)C(=O)NC1c1ccoc1 (racemic)
19%,1%,3%,6%,,COC(=O)C1=C(C)NC(=O)NC1c1cccs1 (racemic)
10%,1%,1%,1%,,COC(=O)C1=C(C)NC(=S)NC1c1cccs1 (racemic)
